Experimental data as given in ChEMBL document CHEMBL1221390, “Withaferin A, a cytotoxic steroid from Vassobia breviflora, induces apoptosis in human head and neck squamous cell carcinoma” (J Nat Prod, 2010).
pIC50: −log10 of the molar value. Calls of active or inactive are those of the source. The calls are words filed in the database; no cut-off is given here.

Tests used:
[1] = Cytotoxicity against human JMAR cells after 72 hrs by MTS assay; type: functional, cell-based
How it was run: (§1)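 Cells seeded at 2×10³ per well, grown 24 h, then given serial concentrations (DMSO stock diluted in medium; vehicle controls <0.1% v/v DMSO) for 72 h. MTS added, 3 h at 37 °C, 5% CO₂, absorbance at 490 nm. Viability as fraction of medium-only control; IC50 from viability–concentration curves; triplicate, means of three independent experiments. Cisplatin positive control.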

[2] = molecular target: T1, Mitogen-activated protein kinase; ERK1/ERK2 (Homo sapiens) (UniProt P27361+P28482); assay: Inhibition of ERK1/2 phosphorylation in human JHU011 cells at 0.1 to 5 uM after 24 hrs by Western blot analysis; type: cell-based
T1 sequence (P27361 whole entry, looked up): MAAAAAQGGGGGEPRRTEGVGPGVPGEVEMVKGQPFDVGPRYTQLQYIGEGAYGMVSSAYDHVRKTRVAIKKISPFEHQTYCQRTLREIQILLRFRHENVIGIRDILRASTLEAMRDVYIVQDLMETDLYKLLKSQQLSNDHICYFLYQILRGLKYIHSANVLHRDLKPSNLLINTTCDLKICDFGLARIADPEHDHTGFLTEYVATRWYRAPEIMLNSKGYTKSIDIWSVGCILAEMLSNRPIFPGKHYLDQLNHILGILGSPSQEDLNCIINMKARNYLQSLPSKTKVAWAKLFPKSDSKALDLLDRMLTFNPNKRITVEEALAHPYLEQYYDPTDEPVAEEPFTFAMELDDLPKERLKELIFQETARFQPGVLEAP
T1 sequence (P28482 whole entry, looked up): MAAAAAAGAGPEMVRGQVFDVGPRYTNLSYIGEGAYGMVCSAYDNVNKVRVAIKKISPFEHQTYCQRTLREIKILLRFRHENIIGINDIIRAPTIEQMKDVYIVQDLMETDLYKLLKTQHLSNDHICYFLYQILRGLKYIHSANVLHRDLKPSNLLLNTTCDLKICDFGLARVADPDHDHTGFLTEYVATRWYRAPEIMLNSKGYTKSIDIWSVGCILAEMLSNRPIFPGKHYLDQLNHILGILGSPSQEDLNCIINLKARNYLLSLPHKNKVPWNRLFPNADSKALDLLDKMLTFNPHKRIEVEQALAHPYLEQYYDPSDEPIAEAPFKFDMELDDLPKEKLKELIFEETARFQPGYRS
How it was run: (§2)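 Increasing concentrations for 24 h. NP-40 lysates (with NaF and orthovanadate) cleared at 14,000 × g, equal protein separated by SDS-PAGE and blotted. Probed for phospho-Akt (Ser473), total Akt, phospho-ERK1/2 and total ERK; β-actin loading control. Primary antibody overnight at 4 °C, HRP secondary 1 h.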

JHU011 = assay: Induction of apoptosis in human JHU011 cells assessed as decrease in procaspase-3 level at 1 to 6 uM after 24 hrs by Western blot analysis; type: functional, cell-based
How it was run: (§3)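 Cells exposed to increasing concentrations for 24 h, lysed in NP-40/Tris pH 7.5 buffer with protease inhibitors, NaF and orthovanadate. Equal protein run on SDS-PAGE, transferred to nitrocellulose. Probed overnight at 4 °C for uncleaved caspase 3 (pro-form) and uncleaved/cleaved PARP; HRP secondary 1 h at room temperature.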

[3] = molecular target: T1, Mitogen-activated protein kinase; ERK1/ERK2 (Homo sapiens); assay: Inhibition of ERK1/2 phosphorylation in human UM-SCC2 cells assessed as effect on total protein level at 0.1 to 5 uM after 24 hrs by Western blot analysis; type: cell-based; how it was run: as §2
UM-SCC2 [4] = assay: Induction of apoptosis in human UM-SCC2 cells assessed as decrease in procaspase-3 level at 1 to 6 uM after 24 hrs by Western blot analysis; type: functional, cell-based; how it was run: as §3
[5] = Induction of cell cycle arrest in human JMAR cells assessed as accumulation at subG0 phase at 3 uM after 24 hrs by flow cytometry; type: functional
How it was run: (§4)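 Treated 24 h with 3.0 μM or DMSO vehicle. Cells trypsinized; 1×10⁶ washed in 0.9% NaCl and fixed 30 min at room temperature in cold 70% ethanol/0.9% NaCl. Stained with PI (50 μg/mL in PBS) 30 min, then DNase-free RNase (1 mg/mL) 30 min. Phase distribution (sub-G0, G0/G1, S, G2/M) by flow cytometry.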

UM-SCC2 [6] = assay: Induction of apoptosis in human UM-SCC2 cells assessed as increase in late non-viable necrotic cells at 5 uM after 24 hrs by FITC-conjugated annexin V and propidium iodide staining-based flow cytometry; type: functional, cell-based
How it was run: (§5)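 Cells given 5.0 μM for 24 h, harvested, and co-stained at 1×10⁶ cells/mL with annexin V-FITC and PI. Annexin binding buffer added before flow cytometry. Annexin V only scored as early apoptosis, annexin V+PI as late apoptosis, PI only as necrosis. Triplicate; t-test.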

Homo sapiens = species: Homo sapiens; assay: Induction of apoptosis in human MDA1986 cells assessed as increase in early apoptotic cells at 5 uM after 24 hrs by FITC-conjugated annexin V and propidium iodide staining-based flow cytometry; type: functional, cell-based; how it was run: as §5
UM-SCC2 [7] = assay: Induction of apoptosis in human UM-SCC2 cells assessed as induction of PRAP cleavage after 24 hrs by Western blot analysis; type: functional, cell-based; how it was run: as §3
[8] = molecular target: RAC-alpha serine/threonine-protein kinase (Homo sapiens) (UniProt P31749); assay: Inhibition of Akt in human MDA1986 cells assessed as decrease in total protein level at 0.1 to 5 uM after 24 hrs by Western blot analysis; type: cell-based; how it was run: as §2
RAC-alpha serine/threonine-protein kinase (Homo sapiens), sequence (P31749 whole entry): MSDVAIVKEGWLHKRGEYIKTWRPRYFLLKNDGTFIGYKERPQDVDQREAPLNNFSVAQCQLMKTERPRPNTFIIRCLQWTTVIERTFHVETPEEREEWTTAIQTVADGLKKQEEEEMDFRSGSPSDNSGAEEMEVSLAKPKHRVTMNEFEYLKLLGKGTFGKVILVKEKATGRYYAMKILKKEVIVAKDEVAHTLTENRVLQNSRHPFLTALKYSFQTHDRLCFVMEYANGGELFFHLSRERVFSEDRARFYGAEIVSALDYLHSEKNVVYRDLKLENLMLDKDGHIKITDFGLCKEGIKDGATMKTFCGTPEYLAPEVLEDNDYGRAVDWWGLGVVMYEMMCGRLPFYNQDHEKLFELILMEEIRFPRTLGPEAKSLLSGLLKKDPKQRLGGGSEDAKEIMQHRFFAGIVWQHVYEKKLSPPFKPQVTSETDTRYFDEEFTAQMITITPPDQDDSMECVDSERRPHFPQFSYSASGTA

[9] = Induction of cell cycle arrest in human JHU011 cells assessed as accumulation at G2/M phase at 3 uM after 24 hrs by flow cytometry; type: functional; how it was run: as §4
[10] = Induction of apoptosis in human JHU011 cells assessed as early apoptotic cells at 5 uM after 24 hrs by FITC-conjugated annexin V and propidium iodide staining-based flow cytometry; type: functional; how it was run: as §5
JMAR [11] = assay: Induction of apoptosis in human JMAR cells assessed as induction of PRAP cleavage after 24 hrs by Western blot analysis; type: functional, cell-based; how it was run: as §3
[12] = molecular target: RAC-alpha serine/threonine-protein kinase (Homo sapiens) (UniProt P31749); assay: Inhibition of Akt in human MDA1986 cells assessed as highest required for enzyme activity after 24 hrs by Western blot analysis; type: cell-based; how it was run: as §2
[13] = Cytotoxicity against human UM-SCC2 cells after 72 hrs by MTS assay; type: functional, cell-based; conditions: UM-SCC2, 72 h
How it was run: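 Seeded at 2×10³ cells/well, left 24 h, then exposed to serial dilutions in medium (from DMSO stock; vehicle controls <0.1% DMSO v/v) for 72 h. MTS added, 3 h at 37 °C, 5% CO₂, absorbance 490 nm. Viability expressed relative to medium-only control; IC50 read from viability–concentration curves. Triplicate; cisplatin positive control.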

[14] = molecular target: RAC-alpha serine/threonine-protein kinase (Homo sapiens) (UniProt P31749); assay: Inhibition of Akt phosphorylation in human UM-SCC2 cells after 24 hrs by Western blot analysis; type: cell-based; how it was run: as §2
UM-SCC2 [15] = assay: Induction of apoptosis in human UM-SCC2 cells assessed as increase in early apoptotic cells at 5 uM after 24 hrs by FITC-conjugated annexin V and propidium iodide staining-based flow cytometry; type: functional, cell-based; how it was run: as §5
JMAR [16] = assay: Induction of apoptosis in human JMAR cells assessed as increase in early apoptotic cells at 5 uM after 24 hrs by FITC-conjugated annexin V and propidium iodide staining-based flow cytometry; type: functional, cell-based; how it was run: as §5
[17] = Cytotoxicity against human MDA1986 cells after 72 hrs by MTS assay; type: functional, cell-based; conditions: MDA1986, 72 h; how it was run: as §1
[18] = Induction of cell cycle arrest in human UM-SCC2 cells assessed as accumulation at G2/M phase at 3 uM after 24 hrs by flow cytometry; type: functional; how it was run: as §4
[19] = Induction of cell cycle arrest in human MDA1986 cells assessed as accumulation at G2/M phase at 3 uM after 24 hrs by flow cytometry; type: functional; how it was run: as §4
[20] = molecular target: RAC-alpha serine/threonine-protein kinase (Homo sapiens) (UniProt P31749); assay: Inhibition of Akt in human UM-SCC2 cells assessed as decrease in total protein level at 0.1 to 5 uM after 24 hrs by Western blot analysis; type: cell-based; how it was run: as §2
[21] = molecular target: RAC-alpha serine/threonine-protein kinase (Homo sapiens) (UniProt P31749); assay: Inhibition of Akt phosphorylation in human MDA1986 cells after 24 hrs by Western blot analysis; type: cell-based; how it was run: as §2
JMAR [22] = assay: Induction of apoptosis in human JMAR cells assessed as increase in non-viable necrotic cells at 5 uM after 24 hrs by FITC-conjugated annexin V and propidium iodide staining-based flow cytometry; type: functional, cell-based; how it was run: as §5

inhibition [2]: inactive
inhibition [3]: inactive
inhibition [8]: Active
Activity [12]: 2.5 µM
inhibition [14]: Dose-dependent effect
inhibition [20]: Active
inhibition [21]: Dose-dependent effect
Compound: CC1=C(CO)C(=O)O[C@@H]([C@@H](C)[C@H]2CC[C@H]3[C@@H]4C[C@H]5O[C@]56[C@@H](O)C=CC(=O)[C@]6(C)[C@H]4CC[C@]23C)C1 [WITHAFERIN A]
pIC50 [1]: 5.70
Activity (JHU011): Active
Activity (UM-SCC2 [4]): Active
Activity [5]: 12%
Activity (UM-SCC2 [6]): Active
Activity (Homo sapiens): inactive
Activity (UM-SCC2 [7]): Dose-dependent effect
Activity [9]: 34%
Activity [10]: 14.8%
Activity (JMAR [11]): Dose-dependent effect
pIC50 [13]: 6.30
Activity (UM-SCC2 [15]): Active
Activity (JMAR [16]): Active
pIC50 [17]: 6.10
Activity [18]: 36%
Activity [19]: 49%
Activity (JMAR [22]): Active
